Data set [1] in a line: Genotoxicity in Salmonella typhimurium TA1535 harboring pSK1002 assessed as survival at 0.5 mg/ml in absence of Sprague-Dawley rat liver S9 fraction metabolic activation by SOS/umu assay relative to control. It counts as toxicity. To be noted: salmonella enterica subsp. enterica serovar typhimurium, read-out: Survival. The method in brief:
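Survival of S. typhimurium TA1535/pSK1002 exposed to a range of compound concentrations with or without S9 mix in 96-well format. Survival percentage measured as the cytotoxicity arm of the SOS/umu test. Concentrations with survival ≥80% are counted as non-cytotoxic.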

Data set [2] is described as follows: Toxicity in BALB/c mouse infected with Trypanosoma cruzi MHOM/Pe/2011/Arequipa;DTU 5 bloodstream trypomastigote assessed as increase in serum total bilirubin level in chronic phase at 20 mg/kg/day, po administered for 5 consecutive days starting from day 70 post infection measured on day 100 post infection relative to control. To be noted: in vivo. It counts as organism-based.

A short description of data set [3]: Toxicity in BALB/c mouse infected with Trypanosoma cruzi MHOM/Pe/2011/Arequipa;DTU 5 bloodstream trypomastigote assessed as change in serum urea level in acute phase at 20 mg/kg/day, po administered for 5 consecutive days starting from day 8 post infection and measured on day 100 post infection by biochemical analysis relative to control. It counts as organism-based. Particulars: in vivo.

A short description of data set [4]: Toxicity in BALB/c mouse infected with Trypanosoma cruzi MHOM/Pe/2011/Arequipa;DTU 5 bloodstream trypomastigote assessed as increase in serum total bilirubin level in chronic phase at 20 mg/kg/day, po administered for 5 consecutive days starting from day 70 post infection and measured at day 76 post infection relative to control. It counts as organism-based. Particulars: in vivo.

A short description of data set [5]: Mutagenecity against Salmonella typhimurium TA1535 assessed as number of colonies at 66.7 ug/plate in absence of Sprague-Dawley rat S9 measured after 48 hrs by Ames test (reference value: 13.3 +/- 2.5). It counts as toxicity. Particulars: salmonella enterica subsp. enterica serovar typhimurium, s9, 48 h.
The nature of data set [6]: Mutagenecity against Salmonella typhimurium TA 102 assessed as number of colonies at 22.2 ug/plate in absence of Sprague-Dawley rat S9 with metabolic activation measured after 48 hrs by Ames test (reference value: 78.7 +/- 7.8). It counts as toxicity. Particulars: salmonella enterica subsp. enterica serovar typhimurium, s9, 48 h.
The test system of data set [7] is Trypanosoma cruzi. The data set is described as follows: Antitrypanosomal activity against Trypanosoma cruzi MHOM/Pe/2011/Arequipa;DTU 5 epimastigote assessed as effect on parasite glycolytic pathway by measuring increase in pyruvate excretion at IC50 after 72 hrs by H NMR method relative to control. In kind it is functional. A digest of the protocol: (§1)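 Cells were spun at 800 × g for 10 min and culture supernatants analysed by 1H NMR. Catabolite peaks were expressed as % variation versus untreated parasites.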

Data set [8] in a line: Mutagenecity against Salmonella typhimurium TA98 assessed as number of colonies at 66.7 ug/plate in presence of Sprague-Dawley rat S9 measured after 48 hrs by Ames test (reference value: 4 +/- 2). It counts as toxicity, subcellular. To be noted: salmonella enterica subsp. enterica serovar typhimurium, s9, 48 h.
The test system of data set [9] is Trypanosoma cruzi. The data set is described as follows: Antitrypanosomal activity against Trypanosoma cruzi MHOM/Pe/2011/Arequipa;DTU 5 epimastigote assessed as effect on parasite glycolytic pathway by measuring increase in succinate excretion at IC50 after 72 hrs by H NMR method relative to control. In kind it is functional. A digest of the protocol: as §1
Data set [10] is described as follows: Mutagenecity against Salmonella typhimurium TA1535 assessed as number of colonies at 22.2 ug/plate in absence of Sprague-Dawley rat S9 measured after 48 hrs by Ames test (reference value: 13.3 +/- 2.5). To be noted: salmonella enterica subsp. enterica serovar typhimurium, s9, 48 h. In kind it is toxicity.
Data set [11] in a line: Toxicity in BALB/c mouse infected with Trypanosoma cruzi MHOM/Pe/2011/Arequipa;DTU 5 bloodstream trypomastigote assessed as decrease in serum aspartate aminotransferase level in chronic phase at 20 mg/kg/day, po administered for 5 consecutive days starting from day 70 post infection measured on day 100 post infection relative to control. It counts as organism-based. Further details: scale not given: the % may be the effect or the level left. To be noted: in vivo.

Data set [12] in a line: Mutagenecity against Salmonella typhimurium TA1535 assessed as number of colonies at 66.7 ug/plate in presence of Sprague-Dawley rat S9 measured after 48 hrs by Ames test (reference value: 5 +/- 3.6). To be noted: salmonella enterica subsp. enterica serovar typhimurium, s9, 48 h. In kind it is toxicity, subcellular.
Data set [13] can be described thus: Mutagenecity against Salmonella typhimurium TA98 assessed as number of colonies at 7.4 ug/plate in absence of Sprague-Dawley rat S9 measured after 48 hrs by Ames test (reference value: 3 +/- 2.6). To be noted: salmonella enterica subsp. enterica serovar typhimurium, s9, 48 h. It counts as toxicity.
Data set [14] in a line: Mutagenecity against Salmonella typhimurium TA 100 assessed as number of colonies at 66.7 ug/plate in presence of Sprague-Dawley rat S9 with metabolic activation measured after 48 hrs by Ames test (reference value: 47.3 +/- 5.7). Particulars: salmonella enterica subsp. enterica serovar typhimurium, s9, 48 h. In kind it is toxicity, subcellular.
Data set [15] is described as follows: Mutagenecity against Salmonella typhimurium TA98 assessed as number of colonies at 22.2 ug/plate in presence of Sprague-Dawley rat S9 measured after 48 hrs by Ames test (reference value: 4 +/- 2). It counts as toxicity, subcellular. To be noted: salmonella enterica subsp. enterica serovar typhimurium, s9, 48 h.
Data set [16] is described as follows: Mutagenecity against Salmonella typhimurium TA 102 assessed as number of colonies at 200 ug/plate in presence of Sprague-Dawley rat S9 with metabolic activation measured after 48 hrs by Ames test (reference value: 72 +/- 1). In kind it is toxicity, subcellular. To be noted: salmonella enterica subsp. enterica serovar typhimurium, s9, 48 h.
Data set [17] in a line: Mutagenecity against Salmonella typhimurium TA 100 assessed as number of colonies at 7.4 ug/plate in presence of Sprague-Dawley rat S9 with metabolic activation measured after 48 hrs by Ames test (reference value: 47.3 +/- 5.7). It counts as toxicity, subcellular. Particulars: salmonella enterica subsp. enterica serovar typhimurium, s9, 48 h.
Data set [18] is described as follows: Mutagenecity against Salmonella typhimurium TA97a assessed as number of colonies at 7.4 ug/plate in presence of Sprague-Dawley rat S9 with metabolic activation measured after 48 hrs by Ames test (reference value: 55 +/- 7.1). In kind it is toxicity, subcellular. To be noted: salmonella enterica subsp. enterica serovar typhimurium, s9, 48 h.
A short description of data set [19]: Toxicity in BALB/c mouse infected with Trypanosoma cruzi MHOM/Pe/2011/Arequipa;DTU 5 bloodstream trypomastigote assessed as change in serum lactate dehydrogenase level in chronic phase at 20 mg/kg/day, po administered for 5 consecutive days starting from day 70 post infection measured on day 100 post infection relative to control. In kind it is organism-based. Particulars: in vivo.

Data set [20] can be described thus: Mutagenecity against Salmonella typhimurium TA 102 assessed as number of colonies at 22.2 ug/plate in presence of Sprague-Dawley rat S9 with metabolic activation measured after 48 hrs by Ames test (reference value: 72 +/- 1). It counts as toxicity, subcellular. To be noted: salmonella enterica subsp. enterica serovar typhimurium, s9, 48 h.
Data set [21] can be described thus: Toxicity in BALB/c mouse infected with Trypanosoma cruzi MHOM/Pe/2011/Arequipa;DTU 5 bloodstream trypomastigote assessed as change in serum alkaline phosphatase level in acute phase at 20 mg/kg/day, po administered for 5 consecutive days starting from day 8 post infection and measured at day 14 post infection by biochemical analysis relative to control. It counts as organism-based. To be noted: in vivo.

Data set [22] is described as follows: Toxicity in BALB/c mouse infected with Trypanosoma cruzi MHOM/Pe/2011/Arequipa;DTU 5 bloodstream trypomastigote assessed as increase in serum lactate dehydrogenase level in acute phase at 20 mg/kg/day, po administered for 5 consecutive days starting from day 8 post infection and measured on day 100 post infection by biochemical analysis relative to control. It counts as organism-based. To be noted: in vivo.

A short description of data set [23]: Toxicity in BALB/c mouse infected with Trypanosoma cruzi MHOM/Pe/2011/Arequipa;DTU 5 bloodstream trypomastigote assessed as decrease in serum total bilirubin level in acute phase at 20 mg/kg/day, po administered for 5 consecutive days starting from day 8 post infection and measured at day 14 post infection by biochemical analysis relative to control. Further details: scale not given: the % may be the effect or the level left. To be noted: in vivo. It counts as organism-based.

Data set [24] in a line: Toxicity in BALB/c mouse infected with Trypanosoma cruzi MHOM/Pe/2011/Arequipa;DTU 5 bloodstream trypomastigote assessed as increase in serum aspartate aminotransferase level in acute phase at 20 mg/kg/day, po administered for 5 consecutive days starting from day 8 post infection and measured at day 14 post infection by biochemical analysis relative to control. It counts as organism-based. Particulars: in vivo.

Some results are limits rather than exact numbers.

On to `O=C(CCN1CCN(c2ccc(C(F)(F)F)cc2)CC1)c1ccc(O)cc1`, for which, in data set [1], the viability at 0.5 mg/ml is 155%. Further, the Activity entry was “<= 20%” in data set [2], more than 10% in data set [3] and more than 40% in [4].
Regarding `O=C(CCN1CCN(c2ccc(Cl)cc2)CC1)c1ccc(O)cc1`, the Activity is recorded as 3.7 in data set [5]; 69.7 in data set [6]; 36% in the data set on Trypanosoma cruzi [7]; 6.3 in data set [8]; 34% with Trypanosoma cruzi [9]; 4 in data set [10]. Further, the Activity result in data set [11] is “<= 10%”; in [12], 3.3; in [13] it was 4; in data set [14], 54.7; in data set [15], 4; in data set [16] it was 78. In addition, the Activity is reported as 44.7 in data set [17], 44.3 in data set [18], more than 10% in [19] and 84.7 in data set [20].
Turning to `O=C(Cn1ccnc1[N+](=O)[O-])NCc1ccccc1` [BENZNIDAZOLE], the Activity in data set [21] is recorded as more than 10%; in data set [22] it was “<= 10%”; in data set [23], “<= 10%”; in [24], “<= 20%”.

These data come from ChEMBL document CHEMBL4402517, “Rational modification of Mannich base-type derivatives as novel antichagasic compounds: Synthesis, in vitro and in vivo evaluation” (Bioorg Med Chem, 2019).
